Consider 64 molecules from ChEMBL document CHEMBL1140106, “Blocking estrogen signaling after the hormone: pyrimidine-core inhibitors of estrogen receptor-coactivator binding” (J Med Chem, 2008).

Assay [1] concerns the target T1, Estrogen receptor (Homo sapiens, UniProt P03372).
T1 sequence (P03372 whole entry): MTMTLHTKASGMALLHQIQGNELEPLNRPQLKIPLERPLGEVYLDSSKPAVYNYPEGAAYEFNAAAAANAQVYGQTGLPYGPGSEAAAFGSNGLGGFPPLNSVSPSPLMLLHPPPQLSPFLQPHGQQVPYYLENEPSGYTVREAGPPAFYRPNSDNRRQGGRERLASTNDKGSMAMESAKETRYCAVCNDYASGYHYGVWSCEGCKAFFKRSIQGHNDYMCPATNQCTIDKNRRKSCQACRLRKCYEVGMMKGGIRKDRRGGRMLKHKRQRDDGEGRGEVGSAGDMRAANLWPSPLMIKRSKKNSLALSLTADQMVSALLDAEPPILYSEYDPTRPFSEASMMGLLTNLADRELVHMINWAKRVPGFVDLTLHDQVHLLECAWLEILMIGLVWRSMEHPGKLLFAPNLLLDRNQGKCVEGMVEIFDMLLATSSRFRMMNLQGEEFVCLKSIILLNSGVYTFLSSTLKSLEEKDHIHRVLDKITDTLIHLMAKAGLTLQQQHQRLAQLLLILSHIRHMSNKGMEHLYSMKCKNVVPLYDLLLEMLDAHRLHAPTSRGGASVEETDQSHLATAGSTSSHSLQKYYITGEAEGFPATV
The assay can be described thus: Binding affinity to ERalpha assessed as inhibition of fluorescein-labeled nuclear receptor domain of steroid receptor coactivator 3 by TR-FRET assay. In a few lines:
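Fluorescein-SRC-3-NRD (50 nM) was then added for 1 h at room temperature in the dark. Buffer: 20 mM Tris pH 7.5, 0.01% NP40, 50 mM NaCl. SRC-1 Box II peptide served as positive control.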
A general note: In TR-FRET formats the signal depends on donor and acceptor labels being close together.

The target of assay [2] is Estrogen receptor beta (Homo sapiens, UniProt Q92731). The assay can be described thus: Binding affinity to ERbeta assessed as inhibition of fluorescein-labeled nuclear receptor domain of steroid receptor coactivator 3 by TR-FRET assay.
Sequence of Estrogen receptor beta (Q92731 whole entry, the tested form may be a part): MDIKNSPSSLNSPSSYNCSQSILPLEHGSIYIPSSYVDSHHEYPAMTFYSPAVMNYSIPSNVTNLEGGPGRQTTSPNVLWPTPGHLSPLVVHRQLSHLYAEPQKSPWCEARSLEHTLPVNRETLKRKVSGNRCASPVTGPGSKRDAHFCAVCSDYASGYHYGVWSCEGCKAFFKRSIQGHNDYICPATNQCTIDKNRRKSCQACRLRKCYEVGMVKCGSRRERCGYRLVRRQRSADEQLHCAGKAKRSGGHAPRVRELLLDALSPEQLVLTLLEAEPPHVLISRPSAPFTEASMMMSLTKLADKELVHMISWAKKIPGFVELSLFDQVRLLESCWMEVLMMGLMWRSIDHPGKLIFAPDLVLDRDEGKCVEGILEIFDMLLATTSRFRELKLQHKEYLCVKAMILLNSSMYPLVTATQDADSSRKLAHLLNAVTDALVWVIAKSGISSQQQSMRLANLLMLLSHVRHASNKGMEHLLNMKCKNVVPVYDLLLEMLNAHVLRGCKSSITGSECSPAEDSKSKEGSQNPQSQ

In the case of `CC(C)CNc1cc(/C=C/c2ccccc2)nc(N(C)CC(C)C)n1`, the Ki in assay [1] and in assay [2] was over 1000 µM each time.
As for `CC(C)CNc1cc(SCC(C)C)nc(NCC(C)C)n1`, the Ki in assay [1] and in assay [2] was over 1000 µM each time.
In the case of `CC(C)(C)OC(=O)N(Cc1ccccc1)c1cc(CCc2cccc3ccccc23)nc(NCc2cccc3ccccc23)n1`, the inhibitory constant (Ki) in assay [1] and in assay [2] was over 1000 µM each time.
Regarding `CC(C)CCc1cc(N(C)CC(C)C)nc(NCC(C)C)n1`, the Ki in assay [1] and in assay [2] was over 1000 µM each time.
Regarding `CC(C)(C)OC(=O)N(Cc1cccc2ccccc12)c1cc(CCc2cccc3ccccc23)nc(NCc2ccccc2)n1`, the Ki in assay [1] and in assay [2] was over 1000 µM throughout.
Regarding `CC(C)CCc1cc(N(C)CC(C)C)nc(N(C)CC(C)C)n1`, the Ki in assay [1] and in assay [2] was over 1000 µM each time.
For the molecule `CC(C)CN(C(=O)OC(C)(C)C)c1cc(CCc2cccc3ccccc23)nc(NCc2cccc3ccccc23)n1`, the Ki in assay [1] and in assay [2] was over 1000 µM in each case.
On to `CC(C)CNc1cc(NCC(C)C)ncn1`, for which the Ki in assay [1] was over 1000 µM.
`CCc1cc(NCC(C)C)nc(NCC(C)C)n1`: the inhibition constant (Ki) in assay [2] is over 1000 µM.
For the molecule `CC(C)CCc1cc(NCC(C)C)nc(SCC(C)C)n1`, the Ki in assay [1] and in assay [2] was over 1000 µM each time.
Regarding `CC(C)CCc1cc(N(CC(C)C)C(=O)OC(C)(C)C)nc(NCc2cccc3ccccc23)n1`, the Ki in assay [1] and in assay [2] was over 1000 µM throughout.
As for `CC(C)CCc1cc(CCC(C)C)nc(NCC(C)C)n1`, the Ki in assay [1] and in assay [2] was over 1000 µM in each case.
As for `CC(C)CNc1cc(NCC(C)C)nc(CCc2cccc3ccccc23)n1`, the Ki in assay [1] and in assay [2] was over 1000 µM in each case.
Regarding `CC(C)CCc1nc(NCc2ccccc2)cc(NCC(C)C)n1`, the Ki in assay [1] and in assay [2] was over 1000 µM in each case.
Regarding `CC(C)CCc1cc(SCc2ccccc2)nc(SCc2ccccc2)n1`, the inhibition constant (Ki) in assay [1] and in assay [2] was over 1000 µM in each case.
For `CC(C)CCc1cc(N(CC(C)C)C(=O)OC(C)(C)C)nc(NCc2ccccc2)n1`, the inhibitory constant (Ki) in assay [1] and in assay [2] was over 1000 µM throughout.
Regarding `CC(C)CCc1cc(N(Cc2cccc3ccccc23)C(=O)OC(C)(C)C)nc(NCc2ccccc2)n1`, the Ki in assay [1] and in assay [2] was over 1000 µM each time.
On to `C(=C\c1cc(/C=C/c2ccccc2)nc(NCc2cccc3ccccc23)n1)/c1ccccc1`, for which the Ki in assay [1] and in assay [2] was over 1000 µM throughout.
With `CC(C)CN(C)c1cc(/C=C/c2ccccc2)nc(N(C)CC(C)C)n1`, the Ki in assay [1] and in assay [2] was over 1000 µM throughout.
As to `c1ccc(CNc2cc(CCc3cccc4ccccc34)nc(NCc3ccccc3)n2)cc1`, the inhibition constant Ki in assay [1] and in assay [2] was over 1000 µM throughout.
Turning to `CC(C)CCc1cc(S(=O)(=O)Cc2ccccc2)nc(S(=O)(=O)Cc2ccccc2)n1`, the inhibition constant (Ki) in assay [1] and in assay [2] was over 1000 µM throughout.
Consider `CC(C)CN(C(=O)OC(C)(C)C)c1cc(CCc2cccc3ccccc23)nc(NCc2ccccc2)n1`, for which the Ki in assay [1] and in assay [2] was over 1000 µM in each case.
As to `CC(C)CNc1cc(CCc2ccccc2)nc(N(C)CC(C)C)n1`, the Ki in assay [1] and in assay [2] was over 1000 µM each time.
Consider `CC(C)CNc1cc(CCc2cccc3ccccc23)nc(N(C)CC(C)C)n1`, for which the Ki in assay [1] and in assay [2] was over 1000 µM throughout.
For `CC(C)CNc1nc(CCc2ccccc2)cc(N(C)CC(C)C)n1`, the Ki in assay [2] is over 1000 µM.
In the case of `C(=C\c1cc(NCc2ccccc2)nc(NCc2cccc3ccccc23)n1)/c1ccccc1`, the Ki in assay [1] and in assay [2] was over 1000 µM in each case.
Consider `C(=C\c1cc(NCc2cccc3ccccc23)nc(NCc2cccc3ccccc23)n1)/c1ccccc1`, for which the Ki in assay [1] and in assay [2] was over 1000 µM in each case.
On to `CC(C)CNc1nc(CCc2ccccc2)cc(N(Cc2ccccc2)C(=O)OC(C)(C)C)n1`, for which the inhibition constant Ki in assay [1] and in assay [2] was over 1000 µM each time.
As for `CC(C)CCc1cc(OCC(C)C)nc(OCC(C)C)n1`, the Ki in assay [1] and in assay [2] was over 1000 µM throughout.
For the molecule `O=S(=O)(Cc1ccccc1)c1cc(CCc2ccccc2)nc(S(=O)(=O)Cc2ccccc2)n1`, the inhibitory constant (Ki) in assay [1] and in assay [2] was over 1000 µM each time.
As for `CC(C)CNc1nc(/C=C/c2ccccc2)cc(N(Cc2ccccc2)C(=O)OC(C)(C)C)n1`, the inhibitory constant (Ki) in assay [1] was over 1000 µM; in assay [2], 132 µM.
Consider `CC(C)CSc1cc(CCc2ccccc2)nc(SCC(C)C)n1`, for which the Ki in assay [1] and in assay [2] was over 1000 µM throughout.
`CC(C)CNc1nc(CCc2cccc3ccccc23)cc(NCc2ccccc2)n1`: the Ki in assay [1] and in assay [2] was over 1000 µM throughout.
With `c1ccc(CNc2cc(CCc3cccc4ccccc34)nc(NCc3cccc4ccccc34)n2)cc1`, the inhibitory constant (Ki) in assay [1] and in assay [2] was over 1000 µM throughout.
For `CC(C)CNc1cc(CCc2cccc3ccccc23)nc(NCc2ccccc2)n1`, the Ki in assay [1] and in assay [2] was over 1000 µM in each case.
As for `CC(C)CNc1cc(S(=O)(=O)CC(C)C)nc(NCC(C)C)n1`, the Ki in assay [1] and in assay [2] was over 1000 µM each time.
Take `c1ccc(CCc2cc(SCc3ccccc3)nc(SCc3ccccc3)n2)cc1`: the Ki in assay [1] and in assay [2] was over 1000 µM each time.
On to `CC(C)CS(=O)(=O)c1cc(CCc2ccccc2)nc(S(=O)(=O)CC(C)C)n1`, for which the inhibition constant Ki in assay [1] and in assay [2] was over 1000 µM throughout.
In the case of `CC(C)CNc1nc(CCc2cccc3ccccc23)cc(NCc2cccc3ccccc23)n1`, the inhibitory constant (Ki) in assay [1] and in assay [2] was over 1000 µM each time.
For the molecule `CC(C)CCc1nc(NCC(C)C)cc(NCC(C)C)n1`, the Ki in assay [1] and in assay [2] was over 1000 µM each time.
Consider `CC(C)CNc1cc(OCC(C)C)nc(NCC(C)C)n1`, for which the Ki in assay [1] and in assay [2] was over 1000 µM in each case.
As to `CC(C)CN(C)c1cc(CCc2cccc3ccccc23)nc(N(C)CC(C)C)n1`, the Ki in assay [1] and in assay [2] was over 1000 µM in each case.
Consider `CC(C)CCc1cc(SCC(C)C)nc(SCC(C)C)n1`, for which the Ki in assay [1] and in assay [2] was over 1000 µM each time.
For the molecule `CC(C)CCc1cc(NCC(C)C)nc(NCc2cccc3ccccc23)n1`, the Ki in assay [2] is over 1000 µM.
In the case of `CC(C)CCc1cc(NCc2cccc3ccccc23)nc(NCC(C)C)n1`, the Ki in assay [2] was over 1000 µM.
On to `CC(C)CCc1cc(CCC(C)C)nc(NCc2cccc3ccccc23)n1`, for which the inhibition constant Ki in assay [1] and in assay [2] was over 1000 µM in each case.
`CC(C)CNc1cc(CCc2ccccc2)nc(NCc2ccccc2)n1`: the Ki in assay [2] was over 1000 µM.
Still for that read-out and setting: the figure for `CC(C)CNc1nc(CCc2cccc3ccccc23)cc(N(C)CC(C)C)n1` is over 1000 µM.
As to `CC(C)CNc1nc(CCc2ccccc2)cc(NCc2cccc3ccccc23)n1`, the Ki in assay [1] and in assay [2] was over 1000 µM throughout.
For `CC(C)CNc1nc(CCc2cccc3ccccc23)cc(N(Cc2cccc3ccccc23)C(=O)OC(C)(C)C)n1`, the Ki in assay [1] and in assay [2] was over 1000 µM in each case.
Turning to `CC(C)(C)OC(=O)N(Cc1cccc2ccccc12)c1cc(/C=C/c2ccccc2)nc(NCc2cccc3ccccc23)n1`, the inhibition constant (Ki) in assay [1] and in assay [2] was over 1000 µM in each case.
Regarding `CC(C)CCc1cc(NCC(C)C)nc(S(=O)(=O)CC(C)C)n1`, the Ki in assay [1] and in assay [2] was over 1000 µM throughout.
On to `CC(C)CCc1cc(S(=O)(=O)CC(C)C)nc(S(=O)(=O)CC(C)C)n1`, for which the Ki in assay [1] and in assay [2] was over 1000 µM in each case.
As to `c1ccc(CCc2cc(CCc3ccccc3)nc(NCc3ccccc3)n2)cc1`, the Ki in assay [1] and in assay [2] was over 1000 µM each time.
Turning to `CC(C)CNc1cc(CCc2cccc3ccccc23)nc(NCc2cccc3ccccc23)n1`, the Ki in assay [1] and in assay [2] was over 1000 µM each time.
As for `CC(C)CNc1nc(CCc2cccc3ccccc23)cc(N(Cc2ccccc2)C(=O)OC(C)(C)C)n1`, the Ki in assay [1] and in assay [2] was over 1000 µM in each case.
As to `c1ccc(CCc2cc(NCc3ccccc3)nc(NCc3cccc4ccccc34)n2)cc1`, the inhibition constant (Ki) in assay [1] and in assay [2] was over 1000 µM in each case.
Consider `CC(C)CN(C)c1cc(CCc2ccccc2)nc(N(C)CC(C)C)n1`, for which the inhibitory constant (Ki) in assay [1] and in assay [2] was over 1000 µM each time.
As to `CC(C)CN(C(=O)OC(C)(C)C)c1cc(CCc2ccccc2)nc(NCc2ccccc2)n1`, the Ki in assay [1] and in assay [2] was over 1000 µM in each case.
As to `CC(C)CCc1cc(N(Cc2cccc3ccccc23)C(=O)OC(C)(C)C)nc(NCC(C)C)n1`, the inhibitory constant (Ki) in assay [1] and in assay [2] was over 1000 µM throughout.
For the molecule `c1ccc(CNc2cc(NCc3ccccc3)nc(NCc3ccccc3)n2)cc1`, the inhibitory constant (Ki) in assay [1] and in assay [2] was over 1000 µM in each case.
On to `CC(C)CCc1cc(N(Cc2ccccc2)C(=O)OC(C)(C)C)nc(NCc2cccc3ccccc23)n1`, for which the Ki in assay [1] and in assay [2] was over 1000 µM throughout.
In the case of `CC(C)CCc1cc(N(Cc2ccccc2)C(=O)OC(C)(C)C)nc(NCC(C)C)n1`, the Ki in assay [1] and in assay [2] was over 1000 µM each time.
Take `c1ccc(CNc2nc(CCc3cccc4ccccc34)cc(NCc3cccc4ccccc34)n2)cc1`: the Ki in assay [1] and in assay [2] was over 1000 µM each time.

As a reminder, the Ki is a dissociation constant, usually derived from enzyme kinetics or from competition with a known ligand.
